From ChEMBL document CHEMBL1629440, “Synthesis and pharmacological properties of novel hydrophilic 5-HT4 receptor antagonists” (Bioorg Med Chem, 2010)

Key:
[1] = biological target: T1, 5-hydroxytryptamine receptor 4 (Homo sapiens, UniProt Q13639); assay: Displacement of [3H]GR113808 from human 5HT4 receptor expressed in HEK293 cells by liquid scintillation counting; type: cell-based
Outline: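 Membranes from HEK293 line stably expressing human 5-HT4(b) at high level (5000 fmol/mg). Incubated with 0.3 nM [3H]GR113808 and 21 competitor concentrations in Tris-HCl pH 7.5, EDTA, EGTA, 2 mM MgCl2, ascorbate, 0.1% BSA, 100 µM GTP, room temperature 1 h. Filtered onto PEI-soaked filters, washed, scintillation counted. Ki derived from IC50 via Ki = IC50/(1+L/Kd).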

[2] = biological target: T1, 5-hydroxytryptamine receptor 4; assay: Antagonistic activity at human 5HT4 receptor expressed in HEK293 cells assessed as inhibition of 5-HT stimulated ADCY activity after 20 mins; type: functional, cell-based
Outline: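 Membranes from HEK293 cells stably expressing human 5-HT4(b) at low level (400 fmol/mg). Adenylyl cyclase activity was stimulated by 1 µM 5-HT with 21 antagonist concentrations, 0.1 mM [α-32P]ATP, 4 mM MgCl2, 1 mM IBMX, GTP and ATP-regenerating system, 32 °C, 20 min. [32P]cAMP was isolated on Dowex/alumina columns. IC50 was fitted by non-linear regression and Kb calculated using 5-HT EC50.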

[3] = Lipophilicity, log D of the compound in octanol buffer at pH 7.4; type: physicochemical
Outline: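 Distribution between octanol and aqueous buffer at pH 7.4. Both phases were diluted and ligand concentration in each measured by HPLC. Not determined where micelles formed.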

[4] = Half life in bovine plasma by HPLC; type: ADME, Bos taurus; settings: cattle
Outline: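 Ester incubated at 40 µM initial concentration in bovine plasma at 37 °C for up to 10 h. Aliquots were removed at intervals and H3PO4 added to release protein-bound drug. Parent ester and free-acid degradation product were quantified by HPLC, and half-life was calculated.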

[5] = biological target: T1, 5-hydroxytryptamine receptor 4; assay: Antagonistic activity at human 5HT4 receptor expressed in HEK293 cells; type: functional, cell-based
Histamine H2 receptor = Histamine H2 receptor (Homo sapiens, UniProt P25021); assay: Binding affinity to Histamine receptor H2
Chain of Histamine H2 receptor (P25021 whole entry): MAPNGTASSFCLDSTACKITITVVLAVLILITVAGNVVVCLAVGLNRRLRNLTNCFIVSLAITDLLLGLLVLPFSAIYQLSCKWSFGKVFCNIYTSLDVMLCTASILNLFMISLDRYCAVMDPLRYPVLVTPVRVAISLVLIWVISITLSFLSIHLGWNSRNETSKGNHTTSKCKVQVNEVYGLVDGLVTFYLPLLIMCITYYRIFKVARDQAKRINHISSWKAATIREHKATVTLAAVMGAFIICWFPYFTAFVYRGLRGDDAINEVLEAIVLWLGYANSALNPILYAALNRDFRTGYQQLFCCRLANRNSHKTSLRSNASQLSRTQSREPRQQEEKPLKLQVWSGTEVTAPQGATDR

[6] = biological target: Muscarinic acetylcholine receptor M2 (Homo sapiens, UniProt P08172); assay: Binding affinity to muscarinic acetylcholine receptor M2
D(4) dopamine receptor = D(4) dopamine receptor (Homo sapiens, UniProt P21917); assay: Binding affinity to dopamine receptor D4
Chain of D(4) dopamine receptor (P21917 whole entry): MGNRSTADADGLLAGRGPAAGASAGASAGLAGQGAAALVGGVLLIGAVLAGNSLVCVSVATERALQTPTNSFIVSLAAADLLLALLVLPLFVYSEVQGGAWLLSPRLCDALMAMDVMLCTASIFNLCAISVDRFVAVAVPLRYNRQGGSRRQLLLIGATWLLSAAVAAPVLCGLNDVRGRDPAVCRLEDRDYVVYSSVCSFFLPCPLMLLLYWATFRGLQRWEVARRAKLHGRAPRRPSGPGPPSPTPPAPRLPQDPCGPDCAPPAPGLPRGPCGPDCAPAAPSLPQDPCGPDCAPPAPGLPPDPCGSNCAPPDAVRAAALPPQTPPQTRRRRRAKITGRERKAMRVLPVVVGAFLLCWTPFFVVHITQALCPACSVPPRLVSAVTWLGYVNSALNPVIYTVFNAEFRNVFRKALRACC

[7] = biological target: Alpha-2C adrenergic receptor (Homo sapiens, UniProt P18825); assay: Binding affinity to Alpha-2C adrenergic receptor
[8] = biological target: 5-hydroxytryptamine receptor 5A (Homo sapiens, UniProt P47898); assay: Binding affinity to 5HT5A receptor
[9] = biological target: 5-hydroxytryptamine receptor 1D (Homo sapiens, UniProt P28221); assay: Binding affinity to 5HT1D receptor
[10] = biological target: 5-hydroxytryptamine receptor 2B (Homo sapiens, UniProt P41595); assay: Binding affinity to 5HT2B receptor
[11] = biological target: Muscarinic acetylcholine receptor M1 (Homo sapiens, UniProt P11229); assay: Binding affinity to muscarinic acetylcholine receptor M1
[12] = Binding affinity to opioid receptor Sigma2
[13] = biological target: 5-hydroxytryptamine receptor 2A (Homo sapiens, UniProt P28223); assay: Binding affinity to 5HT2A receptor
D(1B) dopamine receptor = D(1B) dopamine receptor (Homo sapiens, UniProt P21918); assay: Binding affinity to dopamine receptor D5
[14] = biological target: Alpha-1B adrenergic receptor (Homo sapiens, UniProt P35368); assay: Binding affinity to Alpha-1B adrenergic receptor
[15] = biological target: Muscarinic acetylcholine receptor M3 (Homo sapiens, UniProt P20309); assay: Binding affinity to muscarinic acetylcholine receptor M3
Chain of Muscarinic acetylcholine receptor M3 (P20309 whole entry): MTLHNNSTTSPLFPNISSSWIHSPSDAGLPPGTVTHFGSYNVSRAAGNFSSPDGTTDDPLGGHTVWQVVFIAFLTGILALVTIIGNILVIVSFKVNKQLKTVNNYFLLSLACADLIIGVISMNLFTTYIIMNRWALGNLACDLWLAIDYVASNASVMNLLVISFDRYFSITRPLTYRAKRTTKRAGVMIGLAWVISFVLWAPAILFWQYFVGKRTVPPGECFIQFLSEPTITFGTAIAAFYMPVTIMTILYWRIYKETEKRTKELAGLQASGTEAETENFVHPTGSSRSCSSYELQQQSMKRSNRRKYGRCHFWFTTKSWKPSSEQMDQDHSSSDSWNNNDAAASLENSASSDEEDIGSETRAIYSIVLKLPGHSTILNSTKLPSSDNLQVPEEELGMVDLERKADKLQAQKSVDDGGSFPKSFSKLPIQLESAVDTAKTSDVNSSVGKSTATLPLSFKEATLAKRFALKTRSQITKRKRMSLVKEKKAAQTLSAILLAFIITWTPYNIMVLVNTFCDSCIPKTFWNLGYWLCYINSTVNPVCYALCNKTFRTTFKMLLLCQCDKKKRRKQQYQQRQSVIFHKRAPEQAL

[16] = biological target: Beta-2 adrenergic receptor (Homo sapiens, UniProt P07550); assay: Binding affinity to beta2 adrenergic receptor
Chain of Beta-2 adrenergic receptor (P07550 whole entry): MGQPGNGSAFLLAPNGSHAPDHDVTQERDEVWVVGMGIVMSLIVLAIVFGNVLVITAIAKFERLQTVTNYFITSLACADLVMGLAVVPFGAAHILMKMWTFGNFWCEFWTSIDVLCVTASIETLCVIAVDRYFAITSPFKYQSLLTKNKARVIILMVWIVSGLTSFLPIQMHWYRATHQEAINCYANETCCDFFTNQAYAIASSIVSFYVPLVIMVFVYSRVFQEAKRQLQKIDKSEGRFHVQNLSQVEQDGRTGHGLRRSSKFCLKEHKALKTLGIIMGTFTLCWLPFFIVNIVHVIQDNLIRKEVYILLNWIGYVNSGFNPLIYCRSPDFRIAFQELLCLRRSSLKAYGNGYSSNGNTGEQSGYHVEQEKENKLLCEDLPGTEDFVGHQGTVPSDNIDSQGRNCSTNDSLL

[17] = biological target: Alpha-2A adrenergic receptor (Homo sapiens, UniProt P08913); assay: Binding affinity to alpha2A adrenergic receptor
[18] = biological target: Beta-1 adrenergic receptor (Homo sapiens, UniProt P08588); assay: Binding affinity to beta1 adrenergic receptor
[19] = biological target: Alpha-1A adrenergic receptor (Homo sapiens, UniProt P35348); assay: Binding affinity to alpha1A adrenergic receptor
Histamine H1 receptor = Histamine H1 receptor (Homo sapiens, UniProt P35367); assay: Binding affinity to Histamine receptor H1
[20] = biological target: Sodium-dependent serotonin transporter (Homo sapiens, UniProt P31645); assay: Binding affinity to SERT
[21] = biological target: 5-hydroxytryptamine receptor 1E (Homo sapiens, UniProt P28566); assay: Binding affinity to 5HT1E receptor
[22] = biological target: Kappa-type opioid receptor (Homo sapiens, UniProt P41145); assay: Binding affinity to opioid receptor KOR
Chain of Kappa-type opioid receptor (P41145 whole entry): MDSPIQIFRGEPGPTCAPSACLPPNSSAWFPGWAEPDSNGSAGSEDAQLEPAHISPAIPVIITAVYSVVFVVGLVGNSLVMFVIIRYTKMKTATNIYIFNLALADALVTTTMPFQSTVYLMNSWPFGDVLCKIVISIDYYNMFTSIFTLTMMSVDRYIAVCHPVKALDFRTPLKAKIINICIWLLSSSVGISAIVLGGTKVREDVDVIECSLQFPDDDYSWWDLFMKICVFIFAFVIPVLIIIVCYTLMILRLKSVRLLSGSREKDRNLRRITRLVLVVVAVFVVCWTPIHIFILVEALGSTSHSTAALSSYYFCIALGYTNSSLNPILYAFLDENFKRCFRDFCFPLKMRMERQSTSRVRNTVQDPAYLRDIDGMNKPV

D(2) dopamine receptor = D(2) dopamine receptor (Homo sapiens, UniProt P14416); assay: Binding affinity to dopamine receptor D2
[23] = biological target: 5-hydroxytryptamine receptor 1B (Homo sapiens, UniProt P28222); assay: Binding affinity to 5HT1B receptor
Chain of 5-hydroxytryptamine receptor 1B (P28222 whole entry): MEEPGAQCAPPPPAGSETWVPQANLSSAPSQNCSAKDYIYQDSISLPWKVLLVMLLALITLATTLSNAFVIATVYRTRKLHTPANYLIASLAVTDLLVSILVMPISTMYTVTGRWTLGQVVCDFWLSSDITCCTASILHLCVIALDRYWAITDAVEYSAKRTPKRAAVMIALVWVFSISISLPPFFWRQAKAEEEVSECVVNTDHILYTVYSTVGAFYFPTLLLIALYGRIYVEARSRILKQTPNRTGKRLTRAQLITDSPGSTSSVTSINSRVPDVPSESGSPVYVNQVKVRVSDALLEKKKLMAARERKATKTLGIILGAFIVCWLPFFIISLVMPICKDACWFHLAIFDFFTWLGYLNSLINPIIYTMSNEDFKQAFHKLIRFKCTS

[24] = biological target: Sodium-dependent dopamine transporter (Homo sapiens, UniProt Q01959); assay: Binding affinity to DAT
[25] = Binding affinity to GABA receptor BDZ-site
D(1A) dopamine receptor = D(1A) dopamine receptor (Homo sapiens, UniProt P21728); assay: Binding affinity to dopamine receptor D1
D(3) dopamine receptor = D(3) dopamine receptor (Homo sapiens, UniProt P35462); assay: Binding affinity to dopamine receptor D3
[26] = biological target: 5-hydroxytryptamine receptor 1A (Homo sapiens, UniProt P08908); assay: Binding affinity to 5HT1A receptor
[27] = biological target: Alpha-1D adrenergic receptor (Homo sapiens, UniProt P25100); assay: Binding affinity to Alpha-1D adrenergic receptor
[28] = Binding affinity to GABA-A receptor muscimol site
Histamine H3 receptor = Histamine H3 receptor (Homo sapiens, UniProt Q9Y5N1); assay: Binding affinity to Histamine receptor H3
Histamine H4 receptor = Histamine H4 receptor (Homo sapiens, UniProt Q9H3N8); assay: Binding affinity to Histamine receptor H4
Chain of Histamine H4 receptor (Q9H3N8 whole entry): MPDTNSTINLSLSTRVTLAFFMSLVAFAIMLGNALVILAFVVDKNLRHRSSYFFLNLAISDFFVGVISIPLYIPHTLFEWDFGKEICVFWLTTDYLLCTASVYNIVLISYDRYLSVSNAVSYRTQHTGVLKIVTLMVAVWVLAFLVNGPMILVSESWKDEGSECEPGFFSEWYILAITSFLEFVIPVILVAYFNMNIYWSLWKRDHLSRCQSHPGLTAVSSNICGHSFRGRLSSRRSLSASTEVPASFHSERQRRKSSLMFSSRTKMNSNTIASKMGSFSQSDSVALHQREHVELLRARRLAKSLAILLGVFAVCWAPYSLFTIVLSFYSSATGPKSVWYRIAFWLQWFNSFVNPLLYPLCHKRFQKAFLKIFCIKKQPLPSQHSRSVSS

[29] = biological target: 5-hydroxytryptamine receptor 6 (Homo sapiens, UniProt P50406); assay: Binding affinity to 5HT6 receptor
[30] = biological target: 5-hydroxytryptamine receptor 3A (Homo sapiens, UniProt P46098); assay: Binding affinity to 5HT3 receptor
Chain of 5-hydroxytryptamine receptor 3A (P46098 whole entry): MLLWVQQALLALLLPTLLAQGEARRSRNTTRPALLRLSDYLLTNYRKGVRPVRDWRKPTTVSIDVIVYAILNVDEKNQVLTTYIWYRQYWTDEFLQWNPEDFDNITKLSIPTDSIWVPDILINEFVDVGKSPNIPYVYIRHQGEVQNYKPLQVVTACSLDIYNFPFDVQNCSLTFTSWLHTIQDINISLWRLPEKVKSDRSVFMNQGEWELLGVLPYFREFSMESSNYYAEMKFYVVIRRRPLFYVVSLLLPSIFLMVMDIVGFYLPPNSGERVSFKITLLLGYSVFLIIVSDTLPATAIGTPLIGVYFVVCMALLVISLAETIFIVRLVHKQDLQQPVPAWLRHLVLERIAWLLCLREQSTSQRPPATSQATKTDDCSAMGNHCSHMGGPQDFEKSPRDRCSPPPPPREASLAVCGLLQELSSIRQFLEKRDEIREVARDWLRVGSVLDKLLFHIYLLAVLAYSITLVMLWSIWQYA

[31] = biological target: 5-hydroxytryptamine receptor 7 (Homo sapiens, UniProt P34969); assay: Binding affinity to 5HT7 receptor
[32] = biological target: Muscarinic acetylcholine receptor M4 (Homo sapiens, UniProt P08173); assay: Binding affinity to muscarinic acetylcholine receptor M4
Chain of Muscarinic acetylcholine receptor M4 (P08173 whole entry): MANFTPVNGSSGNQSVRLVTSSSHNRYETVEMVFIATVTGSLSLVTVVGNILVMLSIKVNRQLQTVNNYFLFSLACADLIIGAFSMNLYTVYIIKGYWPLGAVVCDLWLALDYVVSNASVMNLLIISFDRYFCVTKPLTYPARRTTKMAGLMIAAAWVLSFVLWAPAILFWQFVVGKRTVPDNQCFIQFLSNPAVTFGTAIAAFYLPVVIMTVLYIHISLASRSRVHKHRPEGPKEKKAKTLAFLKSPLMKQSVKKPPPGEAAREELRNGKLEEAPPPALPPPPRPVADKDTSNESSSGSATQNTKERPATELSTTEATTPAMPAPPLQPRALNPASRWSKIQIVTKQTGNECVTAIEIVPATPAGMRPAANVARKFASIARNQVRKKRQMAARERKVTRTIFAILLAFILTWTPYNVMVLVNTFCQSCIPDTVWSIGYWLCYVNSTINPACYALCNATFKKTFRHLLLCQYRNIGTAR

[33] = biological target: Beta-3 adrenergic receptor (Homo sapiens, UniProt P13945); assay: Binding affinity to beta3 adrenergic receptor
[34] = biological target: Delta-type opioid receptor (Homo sapiens, UniProt P41143); assay: Binding affinity to opioid receptor DOR
Mu-type opioid receptor = Mu-type opioid receptor (Homo sapiens, UniProt P35372); assay: Binding affinity to opioid receptor MOR
[35] = biological target: Muscarinic acetylcholine receptor M5 (Homo sapiens, UniProt P08912); assay: Binding affinity to muscarinic acetylcholine receptor M5
[36] = biological target: Alpha-2B adrenergic receptor (Homo sapiens, UniProt P18089); assay: Binding affinity to alpha2B adrenergic receptor
[37] = biological target: 5-hydroxytryptamine receptor 2C (Homo sapiens, UniProt P28335); assay: Binding affinity to 5HT2C receptor
Chain of 5-hydroxytryptamine receptor 2C (P28335 whole entry): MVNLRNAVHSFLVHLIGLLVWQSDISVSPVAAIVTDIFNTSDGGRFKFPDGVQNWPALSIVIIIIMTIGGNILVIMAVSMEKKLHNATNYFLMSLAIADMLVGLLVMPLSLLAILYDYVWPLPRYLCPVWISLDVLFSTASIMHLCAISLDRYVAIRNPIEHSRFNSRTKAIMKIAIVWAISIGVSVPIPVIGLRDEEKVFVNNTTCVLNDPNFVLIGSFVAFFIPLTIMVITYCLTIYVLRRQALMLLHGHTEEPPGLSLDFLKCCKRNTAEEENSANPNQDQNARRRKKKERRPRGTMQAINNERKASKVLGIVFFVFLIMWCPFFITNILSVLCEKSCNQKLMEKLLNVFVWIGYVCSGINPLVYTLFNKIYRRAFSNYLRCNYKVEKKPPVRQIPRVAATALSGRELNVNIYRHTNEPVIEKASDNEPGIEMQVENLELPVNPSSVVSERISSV

T1 sequence (Q13639 whole entry): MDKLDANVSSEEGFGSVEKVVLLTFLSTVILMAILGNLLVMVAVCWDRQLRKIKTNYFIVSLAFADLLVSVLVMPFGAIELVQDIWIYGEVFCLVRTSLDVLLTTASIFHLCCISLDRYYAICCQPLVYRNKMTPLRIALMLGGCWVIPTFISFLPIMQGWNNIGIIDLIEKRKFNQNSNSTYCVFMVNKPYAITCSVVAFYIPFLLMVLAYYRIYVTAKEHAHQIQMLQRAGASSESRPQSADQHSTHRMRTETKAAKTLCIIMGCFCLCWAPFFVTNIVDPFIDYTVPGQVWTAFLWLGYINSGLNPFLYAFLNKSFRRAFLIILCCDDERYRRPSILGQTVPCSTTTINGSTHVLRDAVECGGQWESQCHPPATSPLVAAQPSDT

CCOP(=O)(CCN1CCC(CNC(=O)c2c3n(c4ccccc24)CCCO3)CC1)OCC
Ki [1]: 1.26 nM
pKb [2]: 8.64

CC(C)(C)C(=O)OCOC(=O)CCCCCN1CCC(CNC(=O)c2c3n(c4ccccc24)CCCO3)CC1
Ki [1]: 0.0646 nM
pKb [2]: 9.83

CC(C)(C)OC(=O)CN1CCC(CNC(=O)c2c3n(c4ccccc24)CCCO3)CC1
Ki [1]: 0.759 nM
pKb [2]: 9.01

CCCCN1CCC(CNC(=O)c2c3n(c4ccccc24)CCCO3)CC1 [PIBOSEROD]
Ki [1]: 0.0525 nM
logD [3]: 2.2
pKb [2]: 9.26

O=C(CCCCN1CCC(CNC(=O)c2c3n(c4ccccc24)CCCO3)CC1)OCc1ccccc1
Ki [1]: 0.00145 nM
pKb [2]: 10.2

O=C(CCCN1CCC(CNC(=O)c2c3n(c4ccccc24)CCCO3)CC1)OCc1ccccc1
Ki [1]: 0.0427 nM
half-life [4]: 20 min
pKb [2]: 9.85

O=C(O)CCCN1CCC(CNC(=O)c2c3n(c4ccccc24)CCCO3)CC1
Ki [1]: 2 nM
logD [3]: -1.2
pKb [2]: 7.96

CC(C)(C)C(=O)OCOC(=O)c1ccc(CN2CCC(CNC(=O)c3c4n(c5ccccc35)CCCO4)CC2)cc1
Ki [1]: 0.339 nM
logD [3]: 2.3
pKb [2]: 9.07

O=C(O)CCCCCCCCCCCN1CCC(CNC(=O)c2c3n(c4ccccc24)CCCO3)CC1
Ki [1]: 2.45 nM
pKb [2]: 8.97

O=C(O)CCCN1CCC(CNC(=O)c2c[nH]c3ccccc23)CC1
Ki [5]: 3630 nM
pKb [2]: 4.62

O=C(O)CN1CCC(CNC(=O)c2c3n(c4ccccc24)CCCO3)CC1
Ki [1]: 2.82 nM
logD [3]: -1.1
pKb [2]: 7.91

O=C(O)CCCN1CCC(COC(=O)c2c[nH]c3ccccc23)CC1
Ki [5]: 0.813 nM
pKb [2]: 8.16

CCOC(=O)CCCN1CCC(CNC(=O)c2c3n(c4ccccc24)CCCO3)CC1
Ki [1]: 0.102 nM
half-life [4]: 30 min
pKb [2]: 9.43

O=C(O)CCCCCN1CCC(CNC(=O)c2c3n(c4ccccc24)CCCO3)CC1
Ki (Histamine H2 receptor): > 10000 nM
Ki [6]: > 10000 nM
Ki (D(4) dopamine receptor): > 10000 nM
Ki [7]: > 10000 nM
Ki [8]: > 10000 nM
Ki [9]: > 10000 nM
Ki [10]: > 10000 nM
Ki [11]: > 10000 nM
pKi [12]: < 5
Ki [13]: > 10000 nM
Ki [1]: 1.55 nM
Ki (D(1B) dopamine receptor): > 10000 nM
Ki [14]: > 10000 nM
Ki [15]: > 10000 nM
Ki [16]: > 10000 nM
logD [3]: -1.3
Ki [17]: > 10000 nM
Ki [18]: > 10000 nM
Ki [19]: > 10000 nM
Ki (Histamine H1 receptor): > 10000 nM
Ki [20]: > 10000 nM
Ki [21]: > 10000 nM
Ki [22]: > 10000 nM
Ki (D(2) dopamine receptor): > 10000 nM
Ki [23]: > 10000 nM
Ki [24]: > 10000 nM
pKi [25]: < 5
Ki (D(1A) dopamine receptor): > 10000 nM
Ki (D(3) dopamine receptor): > 10000 nM
Ki [26]: > 10000 nM
Ki [27]: > 10000 nM
pKi [28]: < 5
Ki (Histamine H3 receptor): > 10000 nM
Ki (Histamine H4 receptor): > 10000 nM
Ki [29]: > 10000 nM
Ki [30]: > 10000 nM
Ki [31]: > 10000 nM
Ki [32]: > 10000 nM
Ki [33]: > 10000 nM
pKb [2]: 7.94
Ki [34]: > 10000 nM
Ki (Mu-type opioid receptor): > 10000 nM
Ki [35]: > 10000 nM
Ki [36]: > 10000 nM
Ki [37]: > 10000 nM

CC(C)(C)OC(=O)CCCN1CCC(CNC(=O)c2c3n(c4ccccc24)CCCO3)CC1
Ki [1]: 0.234 nM
pKb [2]: 9.47

CC(C)(C)OC(=O)CCCCCN1CCC(CNC(=O)c2c3n(c4ccccc24)CCCO3)CC1
Ki [1]: 0.0537 nM
pKb [2]: 9.89

O=C(O)c1ccc(CN2CCC(CNC(=O)c3c4n(c5ccccc35)CCCO4)CC2)cc1
Ki [1]: 5.01 nM
pKb [2]: 7.25

CCOC(=O)CCCN1CCC(CNC(=O)c2c[nH]c3ccccc23)CC1
Ki [5]: 107 nM
pKb [2]: 5.84

O=C(O)CCN1CCC(CNC(=O)c2c3n(c4ccccc24)CCCO3)CC1
Ki [1]: 1.12 nM
logD [3]: -1.3
pKb [2]: 8.08

Cn1cc(C(=O)OCC2CCN(CCNS(C)(=O)=O)CC2)c2ccccc21
Ki [5]: 0.0741 nM
pKb [2]: 9.24

COC(=O)CCCCCCCCCN1CCC(CNC(=O)c2c3n(c4ccccc24)CCCO3)CC1
Ki [1]: 0.195 nM
pKb [2]: 9.33

O=C(CCCCCN1CCC(CNC(=O)c2c3n(c4ccccc24)CCCO3)CC1)OCc1ccccc1
Ki [1]: 0.141 nM
pKb [2]: 10.2

O=C(O)CCCCN1CCC(CNC(=O)c2c3n(c4ccccc24)CCCO3)CC1
Ki [1]: 2.04 nM
logD [3]: -1.3
pKb [2]: 8.1

COC(=O)CCCCCCCCCCCN1CCC(CNC(=O)c2c3n(c4ccccc24)CCCO3)CC1
Ki [1]: 0.339 nM
pKb [2]: 9.89
